Assay outcomes from PubChem.
In the library only some 2.8% were active in any assay of this set; here they are far more common.
NPY2 pot ag – potentiates or activates human NPY-Y2 receptor. P49146. cells expressing NPY-Y2, potentiator/agonist read-out. activation, % at 3.6 µM. hit rate 0.45% among 220,000. AID 1359; in the data active means activation above about 27%;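 further: cells stimulated with NPY near EC25 plus isoproterenol at EC100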
Rad51 HR inh – Rad51 (human) homologous recombination inhibition; hRad51 DNA strand exchange, fluorescence dequenching; inhibition, % at 10 µM; hit rate 0.085% among 200,000; AID 1385;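 active means inhibition above 40% at the single screening dose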
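System: human Rad51 nucleoprotein filaments preassembled on unlabelled ssDNA. Reagent: labelled 47-mer dsDNA for strand exchange. Schedule: 30-min compound preincubation and 15-min exchange, both room temperature. Measured by: FRET fluorescence dequenching, excitation 485 nm, emission 520 nm. Read-out: Fluorescence-based percent inhibition, control- and blank-normalised. Benchmarks: plate controls and plate blanks.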
Measles CPE – protection of cells from measles virus. Measles virus-infected cells, CPE protection, absorbance. protection (pct of control), % at 4 µM. hit rate 1.5% among 140,000; in the data active means protection mostly above about 24%, no sharp cut-off; inactive means mostly below about 26%
NPY Y1 blocker – antagonists of human neuropeptide Y receptor Y1; P25929; HEK293-CNG Y1 cells, membrane potential fluorescence; NPY at EC95, then isoproterenol; inhibition, % at 3.6 µM; hit rate 1% among 200,000; AID 1040;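 active means inhibition above the campaign mean inhibition of all tested compounds plus 3 SD, cut at about 20% in these data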
Target sequence (P25929 whole entry, looked up): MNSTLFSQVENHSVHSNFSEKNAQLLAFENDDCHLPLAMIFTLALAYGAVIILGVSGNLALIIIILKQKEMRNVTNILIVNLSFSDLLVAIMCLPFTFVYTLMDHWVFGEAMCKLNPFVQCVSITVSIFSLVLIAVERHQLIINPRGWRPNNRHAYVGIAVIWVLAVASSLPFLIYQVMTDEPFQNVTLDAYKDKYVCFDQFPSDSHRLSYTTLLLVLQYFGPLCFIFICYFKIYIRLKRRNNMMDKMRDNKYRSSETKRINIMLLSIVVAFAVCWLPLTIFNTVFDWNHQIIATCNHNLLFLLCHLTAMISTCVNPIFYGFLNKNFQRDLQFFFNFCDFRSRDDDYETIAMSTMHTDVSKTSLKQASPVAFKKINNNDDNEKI
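Material: HEK293 Y1/CNG channel cell line; also added: NPY (25 nM), isoproterenol (1 µM), Ro 20-1724 (25 µM); doses: one concentration, 3.6 µM, in 0.4% DMSO; schedule: compound incubation 1 h at room temperature, readout 45 min post-stimulation; technique: membrane potential fluorescence; measure: fluorescence ratio normalized to % inhibition between controls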
NPY-Y2 antag – antagonists of human neuropeptide Y receptor Y2; inhibition, % at 2.7 µM; NPY-Y2 expressing cells, antagonist mode; hit rate 0.99% among 140,000; AID 793; P49146
NPY1 pot ag – potentiates or activates human NPY-Y1 receptor; NPY-Y1 expressing cells, potentiator/agonist activation; activation, % at 3.6 µM; hit rate 0.37% among 220,000; AID 1304; in the data active means activation above about 33%, passing the limit was not always enough;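 further: cells stimulated with NPY at EC10 then isoproterenol at EC100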
NPY-Y1 ant conf – confirmation of human neuropeptide Y receptor Y1 antagonists | shares compounds with NPY Y1 blocker | HEK293-CNG NPY-Y1, membrane potential fluorescence, cAMP; NPY challenge against isoproterenol-raised cAMP | inhibition, % at 3.6 µM | hit rate 21% among 1,200 | AID 1254; in the data active means inhibition above about 20%
NPY-Y2 antag ct – counter-screen for NPY-Y1 antagonists: human NPY-Y2 antagonism. shares compounds with NPY Y1 blocker. inhibition, % at 3.6 µM. hit rate 28% among 1,200. HEK293 NPY-Y2 CNG membrane potential fluorescence; cells given NPY, then isoproterenol
A number is an active result; - = inactive; . = not tested or not shown. Unless noted, no stated cut-off is given here; in the data, active means inhibition above about 17%; inactive means the rest.

SMILES	NPY2 pot ag	Rad51 HR inh	Measles CPE	NPY Y1 blocker	NPY-Y2 antag	NPY1 pot ag	NPY-Y1 ant conf	NPY-Y2 antag ct
c1ccc(-c2nc3cnccn3c2Nc2ccc3c(c2)OCCO3)cc1	-	-	-	37	-	-	-	-
CCCCNC(=O)c1onc(CSc2ccc(Cl)cc2)c1C(=O)O	-	-	-	21	-	-	23	-
CN(c1cccc(NC(=O)c2ccc(N(C)S(=O)(=O)c3ccccc3)cc2)c1)S(C)(=O)=O	-	-	.	41	.	-	-	-
CCN(CC)S(=O)(=O)c1cc(NC(=O)COc2ccc(C#N)cc2OC)ccc1C	-	-	-	24	-	-	-	29
CC(C)C(C)NC(=O)CN1C(=O)NC2(CCCc3ccccc32)C1=O (centres undefined)	-	-	.	-	.	-	.	.
Clc1ccc2oc3c(Cl)ncnc3c2c1	-	-	-	-	-	-	.	.
CN(C)CCOC(=O)NCC12CC3CC(CC(C3)C1)C2	-	.	.	.	.	-	.	.
Cc1cc(Cl)c(OCCOCCN2CCCC(C)C2)c(Br)c1 (centres undefined)	-	.	.	23	.	-	-	-
CC1=CC(C)(C)N(C(=O)c2ccccc2)c2ccc(C)cc21	-	.	-	-	-	-	.	.
Cc1cccc(CCNC(=O)C2CCN(S(=O)(=O)c3ccccc3)CC2)c1	-	-	.	-	.	-	.	.
S=c1[nH]nc(-c2n[nH]c3c2CCC3)n1/N=C/C=C/c1ccccc1	-	-	.	.	.	-	.	.
CCCCNC(=O)c1onc(CSc2ccc(Cl)cc2)c1C(=O)NCCCC	.	-	.	.	.	.	.	.
COc1cc(OC)cc(C(=O)NC(=S)Nc2ccc(NC(=O)c3ccco3)cc2)c1	-	-	-	-	-	-	.	.
O=C(NC(=S)NCc1ccc(F)cc1)c1ccccc1	-	.	-	23	-	-	-	-
O=C(c1nc2ccccn2c1CN1CCCC(OCc2ccccc2)C1)N1CCCC1 (centres undefined)	-	-	.	24	.	-	-	-
CCCCNC(=O)CN1C(=O)NC2(CCCc3ccccc32)C1=O (centres undefined)	-	-	-	25	-	-	-	-
CSC1=NCCN1S(=O)(=O)c1ccc(F)cc1	-	-	.	-	.	-	.	.
O=C(CSc1nnc(-c2ccncc2)o1)N1CCCC1	-	.	.	-	.	-	.	.
CC(Sc1nnc(-c2cccs2)n1Cc1ccccc1)C(=O)NCc1ccc2c(c1)OCO2 (centres undefined)	-	-	-	24	-	-	-	-
COc1cc(NC(=O)c2ccc(Cl)cc2)c(OC)cc1Cl	-	-	-	31	-	-	-	-
Cc1ccc(NC(=S)N(CCN(C)C)Cc2cc3cc(C)cc(C)c3[nH]c2=O)cc1	-	.	-	25	-	-	-	-
CCn1nc(C)cc1C(=O)n1nc(C)c(Sc2ncccn2)c1C	-	-	.	.	.	-	.	.
Oc1cc2ccccc2cc1-c1n[nH]c(=S)o1	-	-	-	40	-	-	-	-
Cc1ccc(C(=O)NC(=S)Nc2ccc(CN3CCCCC3)cc2)c(C)c1	-	-	.	24	.	-	-	27
CCCCNCCOc1ccccc1-c1ccccc1	-	-	-	30	-	-	-	-
SMILES	NPY2 pot ag	Rad51 HR inh	Measles CPE	NPY Y1 blocker	NPY-Y2 antag	NPY1 pot ag	NPY-Y1 ant conf	NPY-Y2 antag ct
COC(=O)c1c(NC(=O)C2CCCCC2C(=O)O)sc2c1CCCCC2 (centres undefined)	-	-	.	89	.	-	-	-
c1ccc(-c2nc(Sc3ncnc4c3cnn4-c3ccccc3)n[nH]2)cc1	-	.	-	26	-	-	-	-
C[C@H]1CC[C@H]2C(=O)N3[C@H](c4ccccc4Br)[C@@H](C)CC[C@H]3C(=O)N2[C@@H]1c1ccccc1Br	-	.	-	28	-	-	-	-
CN(C)S(=O)(=O)c1ccc2nc(NC(=O)c3cccnc3)sc2c1	-	-	-	-	-	-	.	.
CC1CCCN(CCCOc2ccccc2-c2ccccc2)C1 (centres undefined)	-	-	.	25	.	-	-	-
COc1ccc(NC(=O)CCCc2c[nH]c3ccccc23)cc1OC	-	-	-	-	-	-	.	.
COc1ccc(-c2nc3ccccc3n2Cc2ccccc2)cc1	-	.	-	-	-	-	.	.
Nc1nc(Nc2ccccc2)nc(NCc2ccccc2)c1[N+](=O)[O-]	-	-	.	.	.	-	.	.
CC(C)(C)n1nnnc1C(c1ccccn1)N(Cc1ccccc1)Cc1ccc(Cl)cc1 (centres undefined)	-	-	-	-	-	-	.	.
COCCCNCCOc1ccccc1-c1ccccc1	-	.	-	-	-	-	.	.
Cc1cc(C(=O)OCCN2C(=O)c3ccccc3C2=O)c2ccccc2n1	-	-	-	24	-	-	-	-
CCc1n[nH]c(=S)n1/N=C/c1c(C)nn(-c2ccccc2)c1Cl	-	-	.	45	.	-	32	53
COc1ccc(CN(C(=O)Cn2nnc3ccccc32)C(C(=O)NC(C)(C)C)c2ccco2)cc1 (centres undefined)	-	-	-	-	-	-	.	.
CN(NS(=O)(=O)c1ccc(Cl)cc1)c1ncc(C(F)(F)F)cc1Cl	-	-	.	-	.	-	.	.
CC(/C=C/c1ccc2c(c1)OCO2)=N\NC(=O)c1ccccc1	-	-	.	24	.	-	-	-
O=C(CSc1nnc(NC(=O)c2ccco2)s1)Nc1ccccc1	-	-	.	-	.	-	.	.
O=C(NC(NC(=S)Nc1c(Cl)cccc1Cl)C(Cl)(Cl)Cl)OCc1ccccc1 (centres undefined)	-	-	-	22	-	-	-	-
Cc1noc(NS(=O)(=O)c2ccc(NC(=O)c3ccc(OC(C)C)cc3)cc2)c1C	-	-	.	54	.	-	-	-
CC(C)Oc1ccc(CCc2n[nH]c(=S)n2-c2ccccc2)cc1	-	-	.	-	.	-	.	.
Cc1ccc(C2CC(=O)NC(SCC(N)=O)=C2C#N)s1 (centres undefined)	-	-	.	-	.	-	.	.
COC(=O)[C@@]1(Cc2ccc(F)cc2)[C@H]2c3cc(C(=O)N(C)C)n(Cc4ccc(OC(F)(F)F)cc4)c3C[C@H]2CN1C(=O)c1ccccc1	-	.	-	35	-	-	-	-
COC(=O)C1=C(C)NC(C)=C(C(=O)OC)C1c1ccc(C)o1	-	-	.	.	.	-	.	.
CCOc1cc(/C=N/NC(=O)CN2CCCCC2)ccc1OCc1cccc(Cl)c1	-	-	-	-	-	-	.	.
Cn1cc(S(=O)(=O)N2CCN(c3cccc(Cl)c3)CC2)c(=O)n(C)c1=O	-	-	.	.	.	-	.	.
